Experimental data published in ChEMBL document CHEMBL4706495, “A novel class of small molecule inhibitors with radioprotective properties” (Eur J Med Chem, 2020).
pIC50: −log10 of the molar value. Active and inactive are the calls of the source. The rule behind the calls is not given here.

How the values were obtained:
[1] = tested on: MCF7; experiment: Cytotoxicity against human MCF7 cells assessed as cell viability at 10 uM measured after 48 hrs by WST-1 assay relative to control; format: functional; conditions: read-out: Activity
How it was run: (§1)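 Ten-line human panel (9 cancer, 1 non-cancerous). Cells were seeded at a pre-established optimal density (500–30 × 10³ per well) and settled overnight. Compounds came from 10 mM DMSO stocks and were tested at two concentrations. WST-1 readout followed the manufacturer's protocol at the end of cultivation. Viability is expressed as % of untreated control cells, mean of three independent experiments.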

[2] = tested on: Jurkat; experiment: Cytotoxicity against human Jurkat cells assessed as cell viability at 100 uM measured after 48 hrs by WST-1 assay relative to control; format: functional; conditions: read-out: Activity; how it was run: as §1
[3] = tested on: MCF7; experiment: Cytotoxicity against human MCF7 cells assessed as cell viability at 100 uM measured after 48 hrs by WST-1 assay relative to control; format: functional; conditions: read-out: Activity; how it was run: as §1
[4] = Toxicity in C57Bl/6 mouse assessed as average body weight at 100 mg/kg, ip and measured immediately (reference value: 26.3 +/- 2.4 g); format: organism-based; conditions: in vivo
[5] = tested on: A549; experiment: Cytotoxicity against human A549 cells assessed as cell viability at 10 uM measured after 48 hrs by WST-1 assay relative to control; format: functional; conditions: read-out: Activity; how it was run: as §1
[6] = Cytotoxicity against human MRC5 cells assessed as cell viability at 10 uM measured after 48 hrs by WST-1 assay relative to control; format: cell-based; conditions: read-out: Activity; how it was run: as §1
[7] = tested on: Mus musculus; experiment: Radioprotective activity in C57Bl/6 mouse assessed as increase in absolute B-lymphocytes at 100 mg/kg, ip pretreated with compound for 5 min followed by gamma irradiation at 8.5 Gy and measured after 30 days by flow cytometry; format: functional, organism-based
How it was run: (§2)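 C57Bl/6 mice receive 100 mg/kg i.p. 5 min before a single 8.5 Gy ⁶⁰Co γ dose. At 7, 12 and 30 days post-irradiation, 100 µl peripheral blood is stained with anti-CD3ε, CD19 and NK1.1 antibodies for 30 min at 4 °C in the dark. Samples are washed twice and analysed by flow cytometry for T, B and NK cells. Mean ± SEM.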

[8] = tested on: A549; experiment: Cytotoxicity against human A549 cells assessed as cell viability at 100 uM measured after 48 hrs by WST-1 assay relative to control; format: functional; conditions: read-out: Activity; how it was run: as §1
[9] = tested on: Mus musculus; experiment: Radioprotective activity in C57Bl/6 mouse assessed as average body weight at 100 mg/kg, ip administered 5 min prior to gamma-irradation at 8.5 Gy and measured after 30 days; format: functional
[10] = tested on: Mus musculus; experiment: Radioprotective activity in C57Bl/6 mouse assessed as increase in absolute T-lymphocytes at 100 mg/kg, ip pretreated with compound for 5 min followed by gamma irradiation at 8.5 Gy and measured after 30 days by flow cytometry; format: functional, organism-based; how it was run: as §2
[11] = tested on: Mus musculus; experiment: Radioprotective activity in C57Bl/6 mouse assessed as median survival time at 100 mg/kg, ip administered 5 min prior to gamma-irradation at 8.5 Gy and measured after 30 days (reference value: 12 days); format: functional
[12] = tested on: HeLa; experiment: Cytotoxicity against human HeLa cells assessed as cell viability at 100 uM measured after 48 hrs by WST-1 assay relative to control; format: functional; conditions: read-out: Activity; how it was run: as §1
[13] = Toxicity in C57Bl/6 mouse assessed as average body weight at 100 mg/kg, ip measured after 30 days (reference value: 27 +/ 3.2 g); format: organism-based; conditions: in vivo, 720 h, time 30 day
[14] = tested on: PANC-1; experiment: Cytotoxicity against human PANC-1 cells assessed as cell viability at 10 uM measured after 48 hrs by WST-1 assay relative to control; format: functional; conditions: read-out: Activity; how it was run: as §1
[15] = tested on: Mus musculus; experiment: Radioprotective activity in C57Bl/6 mouse assessed as average body weight at 100 mg/kg, ip administered 5 min prior to gamma-irradation at 8.5 Gy and measured immediately (reference value: 25.4 +/- 2.6 g); format: functional
[16] = tested on: HeLa; experiment: Cytotoxicity against human HeLa cells assessed as cell viability at 10 uM measured after 48 hrs by WST-1 assay relative to control; format: functional; conditions: read-out: Activity; how it was run: as §1
[17] = tested on: MOLT-4; experiment: Cytotoxicity against human MOLT-4 cells assessed as cell viability at 10 uM measured after 48 hrs by WST-1 assay relative to control; format: functional; conditions: read-out: Activity; how it was run: as §1
[18] = Toxicity in C57Bl/6 mouse assessed as change in body weight at 100 mg/kg, ip measured after 30 days (reference value: 103 +/- 12 %); format: organism-based; conditions: in vivo, 720 h, time 30 day
[19] = tested on: Mus musculus; experiment: Radioprotective activity in C57Bl/6 mouse assessed as body weight gain at 100 mg/kg, ip administered 5 min prior to gamma-irradation at 8.5 Gy measured after 30 days relative to control; format: functional
[20] = tested on: A2780; experiment: Cytotoxicity against human A2780 cells assessed as cell viability at 100 uM measured after 48 hrs by WST-1 assay relative to control; format: functional; conditions: read-out: Activity; how it was run: as §1
[21] = tested on: MOLT-4; experiment: Cytotoxicity against human MOLT-4 cells assessed as cell viability at 100 uM measured after 48 hrs by WST-1 assay relative to control; format: functional; conditions: read-out: Activity; how it was run: as §1
[22] = tested on: PANC-1; experiment: Cytotoxicity against human PANC-1 cells assessed as cell viability at 100 uM measured after 48 hrs by WST-1 assay relative to control; format: functional; conditions: read-out: Activity; how it was run: as §1
[23] = Cytotoxicity against human MRC5 cells assessed as cell viability at 100 uM measured after 48 hrs by WST-1 assay relative to control; format: cell-based; conditions: read-out: Activity; how it was run: as §1
[24] = tested on: SAOS-2; experiment: Cytotoxicity against human SAOS-2 cells assessed as cell viability at 10 uM measured after 48 hrs by WST-1 assay relative to control; format: functional; conditions: read-out: Activity; how it was run: as §1
[25] = tested on: Jurkat; experiment: Cytotoxicity against human Jurkat cells assessed as cell viability at 10 uM measured after 48 hrs by WST-1 assay relative to control; format: functional; conditions: read-out: Activity; how it was run: as §1
[26] = tested on: A549; experiment: Cytotoxicity against human A549 cells assessed as reduction in cell viability incubated for 24 hrs by MTT assay; format: functional, cell-based; conditions: A549, 24 h
How it was run: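 A-549 cells in DMEM with 10% FBS and 1% penicillin-streptomycin were attached overnight. Compounds were prepared in PBS and serially diluted in DMEM, then incubated 24 h. Viability was read by colorimetric MTT reduction against an untreated control on each plate (100%). IC50 came from four-parameter nonlinear regression of the log concentration-response curve, mean ± SEM. MTC is the highest concentration not differing from control (t-test).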

[27] = tested on: SAOS-2; experiment: Cytotoxicity against human SAOS-2 cells assessed as cell viability at 100 uM measured after 48 hrs by WST-1 assay relative to control; format: functional; conditions: read-out: Activity; how it was run: as §1
[28] = tested on: HT-29; experiment: Cytotoxicity against human HT-29 cells assessed as cell viability at 100 uM measured after 48 hrs by WST-1 assay relative to control; format: functional; conditions: read-out: Activity; how it was run: as §1
[29] = tested on: Mus musculus; experiment: Radioprotective activity in C57Bl/6 mouse assessed as increase in absolute NK population at 100 mg/kg, ip pretreated with compound for 5 min followed by gamma irradiation at 8.5 Gy and measured after 30 days by flow cytometry; format: functional, organism-based; how it was run: as §2
[30] = Toxicity in C57Bl/6 mouse assessed as mouth death at 100 mg/kg, ip measured after 30 days; format: organism-based; conditions: in vivo, 720 h, time 30 day
How it was run: (§3)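 Safety in C57Bl/6 mice (27 ± 3 g) given a single 100 mg/kg i.p. injection without irradiation. Deaths, adverse effects and body weight followed over 30 days against an untreated control group. Weight reported as change from day 0.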

[31] = tested on: HT-29; experiment: Cytotoxicity against human HT-29 cells assessed as cell viability at 10 uM measured after 48 hrs by WST-1 assay relative to control; format: functional; conditions: read-out: Activity; how it was run: as §1
[32] = tested on: A549; experiment: Cytotoxicity against human A549 cells assessed as maximum tolerated concentration incubated for 24 hrs by MTT assay; format: functional
How it was run: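 A-549 cells in DMEM with 10% FBS and 1% penicillin-streptomycin, left to attach overnight. Compounds made up in PBS, serially diluted in DMEM, incubated 24 h, then viability read by MTT reduction against untreated controls on each plate. MTC taken as the highest concentration showing no significant difference from non-treated control (t-test).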

[33] = Toxicity in C57Bl/6 mouse assessed as adverse effects at 100 mg/kg, ip measured after 30 days; format: organism-based; conditions: in vivo, 720 h, time 30 day; how it was run: as §3
[34] = tested on: MOLT-4; experiment: Radioprotective activity against gamma irradiation-induced apoptosis in human MOLT-4 cells assessed as viable cells at 100 uM pretreated with compound for 1 hr followed by gamma irradiation and measured after 24 hrs by annexinV/propidium iodide staining based flow cytometry (reference value: 40 %); format: functional; conditions: MOLT-4, light or radiation study, time 25 hrs, read-out: Activity
[35] = tested on: A2780; experiment: Cytotoxicity against human A2780 cells assessed as cell viability at 10 uM measured after 48 hrs by WST-1 assay relative to control; format: functional; conditions: read-out: Activity; how it was run: as §1

## COc1ccccc1OCC(O)CN1CCN(CCO)CC1 (stereo not given)
[1]
  viability at 10 µM: 99%
[2]
  viability at 100 µM: 86%
[3]
  viability at 100 µM: 95%
[4]
  Activity: 27.9 g
[5]
  viability at 10 µM: 91%
[6]
  viability at 48 h, 10 µM: 90%
[7]
  Activity: Active
[8]
  viability at 100 µM: 109%
[9]
  Activity: 27.6 g
[10]
  Activity: Active
[11]
  MST: 13 days
[12]
  viability at 100 µM: 99%
[13]
  Activity: 28.5 g
[14]
  viability at 10 µM: 100%
[15]
  Activity: 26.8 g
[16]
  viability at 10 µM: 93%
[17]
  viability at 10 µM: 100%
[18]
  Activity: 102%
[19]
  Activity: 102%
[20]
  viability at 100 µM: 78%
[21]
  viability at 100 µM: 76%
[22]
  viability at 100 µM: 115%
[23]
  viability at 48 h, 100 µM: 109%
[24]
  viability at 10 µM: 106%
[25]
  viability at 10 µM: 106%
[26]
  pIC50: 2.03
[27]
  viability at 100 µM: 82%
[28]
  viability at 100 µM: 143%
[29]
  Activity: Active
[30]
  Activity: Non-Toxic
[31]
  viability at 10 µM: 93%
[32]
  MTD: 1.56 mM
[33]
  Activity: Non-Toxic
[34]
  viability at 100 µM: 59%
[35]
  viability at 10 µM: 100%
